# Columns and labels:
# [1] = test system: Rattus norvegicus; experiment: Percentage of body weight reduction in male Sprague-Dawley rats at 50 mg/kg; 46-60% reduction from controls; type: functional
# Method in brief: (§1)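 Individually housed male CD Sprague-Dawley rats trained to eat their ration within 5 h were dosed orally once daily for 5 days, 10 vehicle controls and 10 treated. Body weight was taken daily before dosing. Reduction from concurrent controls was scored in bands: 16-30%, 31-45%, 46-60%, ≥61%.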
# [2] = test system: Rattus norvegicus; experiment: Percentage of body weight reduction in male Sprague-Dawley rats at 50 mg/kg; type: functional; method in brief: as §1
# [3] = test system: Rattus norvegicus; experiment: Percentage of body weight reduction in male Sprague-Dawley rats at 50 mg/kg; […] reduction from controls; type: functional; method in brief: as §1
# [4] = test system: Rattus norvegicus; experiment: Percentage of body weight reduction in male Sprague-Dawley rats at 50 mg/kg; 31-45% reduction from controls; type: functional
# Method in brief: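 Individually housed male CD Sprague-Dawley rats trained to eat their ration within 5 h were dosed orally once daily for 5 days, 10 vehicle controls and 10 treated. Body weight was taken daily before dosing.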
# [5] = test system: Rattus norvegicus; experiment: Percentage of body weight reduction in male Sprague-Dawley rats at 25 mg/kg; type: functional; method in brief: as §1
# [6] = test system: Rattus norvegicus; experiment: Percentage of body weight reduction in male Sprague-Dawley rats at 25 mg/kg; 31-45% reduction from controls
# [7] = test system: Rattus norvegicus; experiment: Percentage of body weight reduction in male Sprague-Dawley rats at 30 mg/kg; type: functional; method in brief: as §1
# [8] = test system: Rattus norvegicus; experiment: Percentage of body weight reduction in male Sprague-Dawley rats at 50 mg/kg;; type: functional; method in brief: as §1
smiles,measurement,setting,value
N#Cc1ccc(C(F)(F)F)cc1NN=Nc1c(Cl)cccc1Cl,Body weight reduction,[1]; dose 50 mg/kg,46%
CNC(=O)N(N=Nc1cc(C(F)(F)F)ccc1C#N)c1cc(C(F)(F)F)ccc1C#N,Body weight reduction,"[1]; dose 25 mg/kg, in the assay text read “at 25 mg/kg” for “at 50 mg/kg”",46%
FC(F)(F)c1cccc(N=NNc2cccc(C(F)(F)F)c2)c1,Body weight reduction,[2],<15%
N#Cc1ccc(C(F)(F)F)cc1N=NNc1ccc(C(=O)O)cc1,Body weight reduction,[3],16%
N#Cc1ccc(Cl)cc1N=NNc1cc(Cl)ccc1C#N,Body weight reduction,[4],31%
CN(N=Nc1ccccc1)c1ccccc1,Body weight reduction,[4],31%
CC(C)C(=O)N(N=Nc1cc(C(F)(F)F)ccc1C#N)c1cc(C(F)(F)F)ccc1C#N,Body weight reduction,[5],>61%
CC(=O)N(N=Nc1cccc(C(F)(F)F)c1)c1cc(C(F)(F)F)ccc1C#N,Body weight reduction,[2],<15%
Cc1ccc(C#N)c(N=NNc2cc(C)ccc2C#N)c1,Body weight reduction,[2],<15%
N#Cc1ccc(C(F)(F)F)cc1N=NN(C(=O)Nc1ccccc1)c1cc(C(F)(F)F)ccc1C#N,Body weight reduction,[1]; dose 50 mg/kg,46%
CCCCC(=O)N(N=Nc1cc(C(F)(F)F)ccc1C#N)c1cc(C(F)(F)F)ccc1C#N,Body weight reduction,[1]; dose 50 mg/kg,46%
Clc1cccc(N=NNc2cccc(Cl)c2Cl)c1Cl,Body weight reduction,[6],31%
Clc1cccc(Cl)c1N=NNc1c(Cl)cccc1Cl,Body weight reduction,[2],<15%
Clc1ccc(N=NNc2ccc(Cl)cc2)cc1,Body weight reduction,[1]; dose 50 mg/kg,46%
CC(=O)N(N=Nc1c(Cl)cccc1Cl)c1cc(C(F)(F)F)ccc1C#N,Body weight reduction,[2],<15%
N#Cc1ccc(C(F)(F)F)cc1N=NN(C(=O)CCl)c1cc(C(F)(F)F)ccc1C#N,Body weight reduction,[2],<15%
CCOC(=O)N(N=Nc1cc(C(F)(F)F)ccc1C#N)c1cc(C(F)(F)F)ccc1C#N,Body weight reduction,[2],>61%
FC(F)(F)c1ccc(Cl)c(N=NNc2cc(C(F)(F)F)ccc2Cl)c1,Body weight reduction,[2],<15%
N#Cc1cc(C(F)(F)F)ccc1N=NNc1ccc(C(F)(F)F)cc1C#N,Body weight reduction,[4],31%
N#Cc1ccc(C(F)(F)F)cc1N=NN(C(=O)c1ccccc1)c1cc(C(F)(F)F)ccc1C#N,Body weight reduction,[2],<15%
CC(=O)N(N=Nc1ccccc1)c1ccccc1,Body weight reduction,[2],>61%
N#Cc1ccc(C(F)(F)F)cc1N=NNc1cccc(C(F)(F)F)c1,Body weight reduction,[2],<15%
Clc1ccccc1N=NNc1ccccc1Cl,Body weight reduction,[2],<15%
CCOC(=O)NC(=O)N(N=Nc1cc(C(F)(F)F)ccc1C#N)c1cc(C(F)(F)F)ccc1C#N,Body weight reduction,[2],>61%
CC(=O)N(N=Nc1cc(C(F)(F)F)ccc1C#N)c1cc(C(F)(F)F)ccc1C#N,Body weight reduction,[2],>61%
CN(N=Nc1cc(C(F)(F)F)ccc1C#N)c1cc(C(F)(F)F)ccc1C#N,Body weight reduction,[7],<15%
FC(F)(F)c1ccccc1N=NNc1ccccc1C(F)(F)F,Body weight reduction,[4],31%
N#Cc1ccc(C(F)(F)F)cc1NN=Nc1cc(C(F)(F)F)ccc1C(=O)O,Body weight reduction,[3],16%
FC(F)(F)c1ccc(Br)c(N=NNc2cc(C(F)(F)F)ccc2Br)c1,Body weight reduction,[2],<15%
COc1ccccc1N=NNc1ccccc1OC,Body weight reduction,[1]; dose 50 mg/kg,46%
CCCC(=O)N(N=Nc1cc(C(F)(F)F)ccc1C#N)c1cc(C(F)(F)F)ccc1C#N,Body weight reduction,[5],>61%
CCCNC(=O)N(N=Nc1cc(C(F)(F)F)ccc1C#N)c1cc(C(F)(F)F)ccc1C#N,Body weight reduction,[4],31%
N#Cc1ccc(C(F)(F)F)cc1NN=Nc1ccccc1,Body weight reduction,[3],16%
N#Cc1ccccc1N=NNc1ccccc1C#N,Body weight reduction,[8],<15%
CC(=O)N(N=Nc1ccc(C(F)(F)F)cc1C#N)c1ccc(C(F)(F)F)cc1,Body weight reduction,[1]; dose 50 mg/kg,46%
CCC(=O)N(N=Nc1cc(C(F)(F)F)ccc1C#N)c1cc(C(F)(F)F)ccc1C#N,Body weight reduction,[1]; dose 50 mg/kg,46%
COC(=O)c1ccc(C(F)(F)F)cc1N=NNc1cc(C(F)(F)F)ccc1C(=O)OC,Body weight reduction,[2],<15%
FC(F)(F)c1ccc(N=NNc2ccc(C(F)(F)F)cc2)cc1,Body weight reduction,[2],<15%
COC(=O)CC(=O)N(N=Nc1cc(C(F)(F)F)ccc1C#N)c1cc(C(F)(F)F)ccc1C#N,Body weight reduction,[1]; dose 50 mg/kg,46%

# — ChEMBL document CHEMBL1122471, “1,3-Diaryltriazenes: a new class of anorectic agents” (1983)
